Activity calls are given as the source filed them. The calls are words filed in the database; no cut-off is given here. Where only a bound is given, the exact number is not on record here.

These results are taken from ChEMBL document CHEMBL3804768, “Structure-Activity Relationship Studies of Mitogen Activated Protein Kinase Interacting Kinase (MNK) 1 and 2 and BCR-ABL1 Inhibitors Targeting Chronic Myeloid Leukemic Cells” (J Med Chem, 2016).

Data set [1] has as its target MAP kinase-interacting serine/threonine-protein kinase 2 (Homo sapiens, UniProt Q9HBH9). Kind of data set: Inhibition of N-terminal GST-tagged MNK2 kinase domain (72 to 385 residues) (unknown origin) expressed in Escherichia coli BL21(DE3) cells using JH3 peptide substrate preincubated for 10 mins followed by substrate addition measured after 60 mins by mobility shift assay.

Data set [2] concerns the target Tyrosine-protein kinase ABL1 (Homo sapiens, UniProt P00519, T315I). Kind of data set: Inhibition of full length human recombinant N-terminal His-tagged ABL (2 to 1130 residues) T315I mutant expressed in baculovirus expression system using FL-peptide 2 substrate preincubated for 10 mins followed by substrate addition measured after 60 mins by mobility shift assay. The essentials:
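Buffer is 100 mM HEPES pH 7.5, 10 mM MgCl2, 0.004% Tween 20, 1 mM DTT, 0.003% Brij L23. Enzyme and compound sit 10 min before ATP/substrate is added. The reaction runs 60 min at room temperature, is stopped with 10 mM EDTA, and is read by mobility shift.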

The nature of data set [3]: Antiproliferative activity against human EM2 cells after 48 hrs by Cell-Titer-Glo luminescent cell viability assay. The data set is classed as functional. Particulars: EM-2, 48 h. The method in brief:
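Cells seeded at 5000 per well in growth medium, exposed to serial doses from 0.003 μM to 50 μM for 48 h at 37 °C, 5% CO2. Viability was read by CellTiter-Glo luminescence and GI50 taken from the dose-response curve. Dose response was run in triplicate and the curve repeated twice. K562 eIF4E-overexpressing cells were cultured in RPMI with 10% FBS.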

Data set [4] can be described thus: Antiproliferative activity against human KCL22 cells after 48 hrs by Cell-Titer-Glo luminescent cell viability assay. It is filed as functional. Particulars: KCL-22, 48 h.
The target in data set [5] is Tyrosine-protein kinase ABL1 (Homo sapiens) (UniProt P00519). The experiment in a line: Inhibition of ABL1 in human K562 cells over expressing eIF4E assessed as reduction in phosphorylation of Crkl at Tyr207 after 24 hrs by Western blot analysis. It is filed as cell-based. The essentials: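 K562 eIF4E-overexpressing cells were treated at 100, 500 and 1000 nM for 24 h and lysed in RIPA buffer with SDS and protease/phosphatase inhibitors. Equal protein was resolved on 4-12% Bis-Tris gels and blotted to PVDF, with blocking in 5% BSA/PBST. The blot was probed overnight at 4 °C with a Bcr/Abl activity antibody cocktail for Crkl and phospho-Crkl Tyr207, and detected by ECL chemiluminescence.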
For orientation: In western blotting, separated proteins are transferred to a membrane and probed.

Data set [6] addresses Vascular endothelial growth factor receptor 2 (Homo sapiens, UniProt P35968). The experiment in a line: Inhibition of human recombinant VEGFR2 expressed in sf21 cells using Poly(Glu:Tyr) as substrate in presence of [gamma32P]ATP.
Data set [7] concerns the target T1, Platelet-derived growth factor receptor alpha (Homo sapiens, UniProt P16234). Kind of data set: Inhibition of human recombinant PDGFRalpha expressed in sf21 cells using Poly(Glu:Tyr) as substrate in presence of [gamma32P]ATP.
Data set [8] concerns the target Platelet-derived growth factor receptor beta (Homo sapiens, UniProt P09619). The experiment in a line: Inhibition of human recombinant PDGFRbeta expressed in sf21 cells using Poly(Glu:Tyr) as substrate in presence of [gamma32P]ATP.
In a further data set the target is Cytochrome P450 2D6 (Homo sapiens, UniProt P10635). The experiment in a line: Inhibition of CYP2D6 (unknown origin). The data set is classed as ADME.
Sequence of Cytochrome P450 2D6 (P10635 whole entry, the tested form may be a part): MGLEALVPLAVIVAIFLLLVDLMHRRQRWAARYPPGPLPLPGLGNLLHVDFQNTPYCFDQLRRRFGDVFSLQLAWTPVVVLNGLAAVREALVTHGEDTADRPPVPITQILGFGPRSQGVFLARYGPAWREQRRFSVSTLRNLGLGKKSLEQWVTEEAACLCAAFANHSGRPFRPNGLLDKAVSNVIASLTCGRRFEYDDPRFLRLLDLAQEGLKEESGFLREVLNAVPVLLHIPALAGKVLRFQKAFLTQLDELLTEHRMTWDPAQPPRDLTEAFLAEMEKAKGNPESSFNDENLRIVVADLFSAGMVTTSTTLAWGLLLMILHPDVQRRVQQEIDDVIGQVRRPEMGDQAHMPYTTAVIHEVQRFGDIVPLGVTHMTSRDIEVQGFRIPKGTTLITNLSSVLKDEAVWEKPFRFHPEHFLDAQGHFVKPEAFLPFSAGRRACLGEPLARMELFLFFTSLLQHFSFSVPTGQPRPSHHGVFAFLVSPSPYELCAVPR
Data set [9] is described as follows: Permeability of compound by PAMPA. Particulars: read-out: permeability. It is filed as ADME. (The PAMPA barrier holds no transporters, so it reflects passive diffusion.)
Data set [10] can be described thus: Cmax in CD1 mouse at 50 mg/kg, po. Particulars: in vivo. The data set is classed as ADME, organism-based. Further details: dose 50 mg/kg, route oral.
Data set [11] is described as follows: AUC in CD1 mouse at 50 mg/kg, po. It is filed as ADME, organism-based. Particulars: in vivo.
In data set [12] the target is Receptor-type tyrosine-protein kinase FLT3 (Homo sapiens) (UniProt P36888). Kind of data set: Inhibition of human recombinant FLT3 expressed in sf21 cells at 1 uM using Poly(Glu:Tyr) as substrate in presence of [gamma32P]ATP.
Sequence of Receptor-type tyrosine-protein kinase FLT3 (Homo sapiens) (P36888 whole entry): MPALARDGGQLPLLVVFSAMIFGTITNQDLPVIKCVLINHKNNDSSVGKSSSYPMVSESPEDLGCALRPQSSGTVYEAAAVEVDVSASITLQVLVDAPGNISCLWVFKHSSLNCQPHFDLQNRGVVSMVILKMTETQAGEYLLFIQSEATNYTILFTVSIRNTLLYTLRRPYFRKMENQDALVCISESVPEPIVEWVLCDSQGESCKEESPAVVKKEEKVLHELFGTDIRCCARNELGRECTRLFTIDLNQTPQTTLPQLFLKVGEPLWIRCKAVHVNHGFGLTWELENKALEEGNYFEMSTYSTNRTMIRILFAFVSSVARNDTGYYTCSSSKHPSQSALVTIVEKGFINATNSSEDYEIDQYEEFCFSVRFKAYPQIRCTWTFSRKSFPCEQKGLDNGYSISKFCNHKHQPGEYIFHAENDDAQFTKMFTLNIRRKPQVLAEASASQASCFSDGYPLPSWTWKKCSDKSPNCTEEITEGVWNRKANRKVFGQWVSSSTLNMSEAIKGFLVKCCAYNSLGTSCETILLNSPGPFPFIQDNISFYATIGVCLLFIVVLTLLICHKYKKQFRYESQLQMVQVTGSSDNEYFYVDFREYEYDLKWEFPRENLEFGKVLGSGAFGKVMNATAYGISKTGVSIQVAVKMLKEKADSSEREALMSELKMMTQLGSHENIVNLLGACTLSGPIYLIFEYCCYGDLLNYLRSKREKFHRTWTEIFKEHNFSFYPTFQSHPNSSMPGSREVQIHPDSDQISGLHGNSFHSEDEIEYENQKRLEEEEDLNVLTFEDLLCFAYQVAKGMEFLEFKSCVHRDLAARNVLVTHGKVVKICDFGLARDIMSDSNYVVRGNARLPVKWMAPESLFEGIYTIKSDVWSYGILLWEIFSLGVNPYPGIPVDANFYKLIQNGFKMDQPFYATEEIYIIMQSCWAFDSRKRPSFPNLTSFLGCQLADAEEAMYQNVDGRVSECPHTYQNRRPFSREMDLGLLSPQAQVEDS
In another data set the test system is Mus musculus. The experiment in a line: In vivo inhibition of MNK1/MNK2 in NOD-SCID mouse tumor xenografted with human K562 cells over expressing eIF4E assessed as inhibition of eIF4E phosphorylation at Ser209 at 50 mg/kg, po qd adminstered through oral gavage measured 4 hrs post dose by AlphaScreen SureFire assay. The data set is classed as functional, organism-based. The method in brief:
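Tumors were excised after the final day-14 oral dose (50 mg/kg) and flash frozen, then homogenized in SureFire lysis buffer with protease and phosphatase inhibitors. Lysate protein was normalized to 0.5 mg/mL by A280. Phospho-eIF4E Ser209 was read by AlphaScreen SureFire with 2 h acceptor and 2 h donor incubations at room temperature. Inhibition was calculated against the 0 h control signal.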

The target of data set [13] is Proto-oncogene tyrosine-protein kinase receptor Ret (Homo sapiens, UniProt P07949). Kind of data set: Inhibition of human recombinant RET expressed in sf21 cells at 1 uM using Poly(Glu:Tyr) as substrate in presence of [gamma32P]ATP.
Data set [14] has as its target Mast/stem cell growth factor receptor Kit (Homo sapiens, UniProt P10721). Kind of data set: Inhibition of human recombinant c-KIT expressed in insect cells at 1 uM using Poly(Glu:Tyr) as substrate in presence of [gamma32P]ATP.
In data set [15] the target is Fibroblast growth factor receptor 2 (Homo sapiens, UniProt P21802). The experiment in a line: Inhibition of human recombinant FGFR2 expressed in sf21 cells at 1 uM using Poly(Glu:Tyr) as substrate in presence of [gamma32P]ATP.
In data set [16] the target is T1, Platelet-derived growth factor receptor alpha. Kind of data set: Inhibition of human recombinant PDGFRalpha expressed in sf21 cells at 1 uM using Poly(Glu:Tyr) as substrate in presence of [gamma32P]ATP.

T1 sequence (P16234 whole entry): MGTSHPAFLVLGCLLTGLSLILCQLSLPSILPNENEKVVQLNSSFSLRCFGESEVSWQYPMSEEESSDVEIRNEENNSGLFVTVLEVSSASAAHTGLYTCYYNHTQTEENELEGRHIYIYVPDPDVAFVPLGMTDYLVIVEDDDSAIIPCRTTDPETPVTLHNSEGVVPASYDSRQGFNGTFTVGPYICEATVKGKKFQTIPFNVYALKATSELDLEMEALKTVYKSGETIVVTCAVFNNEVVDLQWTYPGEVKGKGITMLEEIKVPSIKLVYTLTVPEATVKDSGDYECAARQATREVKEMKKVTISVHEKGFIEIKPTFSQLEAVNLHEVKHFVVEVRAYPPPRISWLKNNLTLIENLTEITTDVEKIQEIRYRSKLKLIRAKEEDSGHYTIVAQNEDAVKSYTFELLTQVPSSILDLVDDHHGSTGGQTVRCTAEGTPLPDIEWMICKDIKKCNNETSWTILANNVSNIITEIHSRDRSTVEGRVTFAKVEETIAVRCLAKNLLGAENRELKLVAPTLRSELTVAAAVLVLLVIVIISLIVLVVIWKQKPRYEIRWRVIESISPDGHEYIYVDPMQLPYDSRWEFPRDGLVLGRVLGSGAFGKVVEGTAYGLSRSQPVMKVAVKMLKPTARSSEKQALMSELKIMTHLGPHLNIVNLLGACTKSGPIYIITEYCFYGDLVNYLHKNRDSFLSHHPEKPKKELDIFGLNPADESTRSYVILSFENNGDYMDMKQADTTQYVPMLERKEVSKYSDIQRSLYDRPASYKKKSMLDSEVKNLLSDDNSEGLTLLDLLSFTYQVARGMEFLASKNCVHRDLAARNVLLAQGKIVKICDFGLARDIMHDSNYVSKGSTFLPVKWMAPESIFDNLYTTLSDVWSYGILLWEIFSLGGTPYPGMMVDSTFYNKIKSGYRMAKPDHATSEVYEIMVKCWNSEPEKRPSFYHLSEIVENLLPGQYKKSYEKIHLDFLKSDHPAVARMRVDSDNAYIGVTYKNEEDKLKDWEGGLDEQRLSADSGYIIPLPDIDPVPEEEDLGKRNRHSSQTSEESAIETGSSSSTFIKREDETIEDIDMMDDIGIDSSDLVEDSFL
Sequence of Vascular endothelial growth factor receptor 2 (P35968 whole entry): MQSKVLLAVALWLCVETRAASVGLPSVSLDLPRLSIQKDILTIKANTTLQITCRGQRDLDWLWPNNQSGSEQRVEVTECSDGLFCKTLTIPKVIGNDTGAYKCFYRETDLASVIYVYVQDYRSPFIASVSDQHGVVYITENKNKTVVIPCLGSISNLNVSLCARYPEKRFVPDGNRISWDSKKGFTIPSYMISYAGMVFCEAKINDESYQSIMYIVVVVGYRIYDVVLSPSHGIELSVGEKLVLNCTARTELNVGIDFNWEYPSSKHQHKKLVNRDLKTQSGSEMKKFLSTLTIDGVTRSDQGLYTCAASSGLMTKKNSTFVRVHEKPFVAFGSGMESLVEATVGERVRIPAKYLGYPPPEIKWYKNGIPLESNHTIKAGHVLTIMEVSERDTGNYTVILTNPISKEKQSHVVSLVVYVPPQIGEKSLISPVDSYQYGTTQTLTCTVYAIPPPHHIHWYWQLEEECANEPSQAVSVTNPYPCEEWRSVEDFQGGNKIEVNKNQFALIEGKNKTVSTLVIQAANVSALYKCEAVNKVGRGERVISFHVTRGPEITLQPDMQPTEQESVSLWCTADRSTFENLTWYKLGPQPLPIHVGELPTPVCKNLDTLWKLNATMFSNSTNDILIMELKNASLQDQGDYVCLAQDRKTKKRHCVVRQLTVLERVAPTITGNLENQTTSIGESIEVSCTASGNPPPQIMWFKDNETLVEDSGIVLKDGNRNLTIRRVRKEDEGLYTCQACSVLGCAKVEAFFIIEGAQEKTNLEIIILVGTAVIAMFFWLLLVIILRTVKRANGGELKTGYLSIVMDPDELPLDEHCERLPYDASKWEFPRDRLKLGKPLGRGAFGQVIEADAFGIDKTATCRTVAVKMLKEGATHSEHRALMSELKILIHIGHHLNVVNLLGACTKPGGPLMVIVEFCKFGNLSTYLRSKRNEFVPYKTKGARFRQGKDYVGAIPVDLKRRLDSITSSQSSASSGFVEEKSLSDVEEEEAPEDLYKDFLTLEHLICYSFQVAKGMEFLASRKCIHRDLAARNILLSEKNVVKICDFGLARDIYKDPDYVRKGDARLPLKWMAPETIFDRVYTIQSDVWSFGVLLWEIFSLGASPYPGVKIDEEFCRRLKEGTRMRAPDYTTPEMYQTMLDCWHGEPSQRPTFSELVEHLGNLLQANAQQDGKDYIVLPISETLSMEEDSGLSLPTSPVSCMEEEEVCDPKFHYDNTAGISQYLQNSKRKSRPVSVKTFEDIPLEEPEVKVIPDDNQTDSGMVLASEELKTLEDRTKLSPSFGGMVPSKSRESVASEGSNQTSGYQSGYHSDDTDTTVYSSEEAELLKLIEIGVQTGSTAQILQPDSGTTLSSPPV
Sequence of MAP kinase-interacting serine/threonine-protein kinase 2 (Q9HBH9 whole entry, the tested form may be a part): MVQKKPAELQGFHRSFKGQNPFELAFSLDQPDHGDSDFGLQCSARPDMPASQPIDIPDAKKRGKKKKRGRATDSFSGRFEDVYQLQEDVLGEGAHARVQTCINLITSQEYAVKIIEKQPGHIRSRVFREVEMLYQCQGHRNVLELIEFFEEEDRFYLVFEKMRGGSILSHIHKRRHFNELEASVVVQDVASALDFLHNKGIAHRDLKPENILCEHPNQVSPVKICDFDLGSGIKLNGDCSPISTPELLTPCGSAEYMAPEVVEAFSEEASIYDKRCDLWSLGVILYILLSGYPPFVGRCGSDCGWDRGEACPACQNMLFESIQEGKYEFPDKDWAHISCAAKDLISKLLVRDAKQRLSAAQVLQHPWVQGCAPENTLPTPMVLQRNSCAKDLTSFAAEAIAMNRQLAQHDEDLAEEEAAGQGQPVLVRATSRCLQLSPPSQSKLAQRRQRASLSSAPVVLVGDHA

On to `CCN1CCN(Cc2ccc(NC(=O)CNc3ccc(-c4ccc(NC(=O)C5CC5)nc4)cc3)cc2C(F)(F)F)CC1`, for which the IC50 in data set [1] was 16 nM; in [2], 50 nM; in data set [6], 24 nM; in data set [7] it was 672 nM; in [8] it was 1080 nM; on Cytochrome P450 2D6, > 30000 nM. Also, the GI50 in data set [3] amounted to 15 nM; in data set [4], 50 nM. For the same compound, the inhibition entry in data set [5] was “Dose-dependent effect”; in data set [12], > 99%; in data set [13] it was > 99%; in [14], > 99%; in [15], > 99%; in [16] it was > 99%. For the same compound, in [9], the Papp was found to be 34.5 ×10⁻⁶ cm/s. For the same compound, the Cmax in data set [10] stood at 2490 ng/mL. In addition, in data set [11], the area under the curve (AUC) worked out at 14300 ng·h/mL. Moreover, in the data set with Mus musculus, the inhibition entry is “Active”.
Take `CN1CCN(Cc2ccc(NC(=O)CNc3ccc(-c4ccc(NC(=O)C5CC5)nc4)cc3F)cc2C(F)(F)F)CC1`: the IC50 was 10 nM in data set [1]; 20 nM in data set [2]; 21 nM in data set [6]; 1280 nM in data set [7]; 1050 nM in data set [8]; > 30000 nM on Cytochrome P450 2D6. In addition, the GI50 turned out to be 1 nM in [3] and 13 nM in data set [4]. Moreover, the inhibition result in [5] was “Dose-dependent effect”; in data set [12], > 99%; in data set [13], > 99%; in [14], > 99%; in data set [15] it was > 99%; in data set [16] it was > 99%. Besides, the Papp in [9] was 30.6 ×10⁻⁶ cm/s. In data set [10], this compound gave a peak concentration (Cmax) of 1210 ng/mL. Also, in data set [11], the exposure (AUC) stood at 5130 ng·h/mL. Moreover, in the data set with Mus musculus, the inhibition result was “Active”.

One may read the IC50 as the midpoint of a concentration-inhibition curve. The GI50 is the concentration that inhibits growth by half. Read a low GI50 as more potent growth inhibition. For orientation: inhibition means how much of the control response was suppressed. A word on the Cmax: it is the peak of the concentration-time curve. For orientation: AUC means the area under the concentration-time curve, a measure of exposure.
